{
  "source": "paper PMC5987874",
  "about": "(The Journal of General Physiology, 2018)",
  "test_in_all_cases": "Whole-cell voltage clamp, Zn^2+ modulation of GAQ gating",
  "type_in_all_cases": "cell-based",
  "key": {"[1]": {"molecular_target": "T1, human Hv1 H140A-D185H-H193A (Homo sapiens, UniProt Q96D96, D185H/H140A/H193A)", "T1 sequence (Q96D96 1-273 H140A/D185H/H193A)": "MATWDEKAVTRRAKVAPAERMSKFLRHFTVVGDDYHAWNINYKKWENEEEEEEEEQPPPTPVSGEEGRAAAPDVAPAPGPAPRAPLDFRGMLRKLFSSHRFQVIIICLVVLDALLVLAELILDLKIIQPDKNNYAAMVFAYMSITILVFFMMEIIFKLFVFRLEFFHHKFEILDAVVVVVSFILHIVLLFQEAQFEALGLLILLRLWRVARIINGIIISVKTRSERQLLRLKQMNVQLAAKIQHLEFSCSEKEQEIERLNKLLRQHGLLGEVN", "how_it_was_run": "(§1)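 Whole-cell patch clamp at ~21°C. Pipette and bath (mM): ~80 TMA-MeSO3, 100 Bis-Tris, 8 HCl, pH 6.5, 310–320 mOsm. ZnCl2 was diluted into bath solution and applied by gravity superfusion, at least 2 min per change. Test step voltage was set per construct from its V0.5. G_STEP = end-of-step current/(V−V_REV). Effect = 1 − G_Zn/G_control, fitted to the Hill equation. IC50 and nH are means ± SEM from separate cells. ΔpIC50 was tested by unpaired t test, P<0.05.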"}, "[2]": {"molecular_target": "T2, human Hv1 D130H (D^1.69H) (Homo sapiens, UniProt Q96D96, D130H)", "T2 sequence (Q96D96 1-273 D130H)": "T1 sequence (Q96D96 1-273 H140A/D185H/H193A) with D130H, A140H, H185D, A193H", "how_it_was_run": "as §1"}, "human Hv1 D130H-H140A": {"molecular_target": "T3, human Hv1 D130H-H140A (Homo sapiens, UniProt Q96D96, D130H/H140A)", "T3 sequence (Q96D96 1-273 D130H/H140A)": "T1 sequence (Q96D96 1-273 H140A/D185H/H193A) with D130H, H185D, A193H", "how_it_was_run": "as §1"}, "human Hv1 D185A-H193A": {"molecular_target": "T4, human Hv1 D185A-H193A (Homo sapiens, UniProt Q96D96, D185A/H193A)", "T4 sequence (Q96D96 1-273 D185A/H193A)": "T1 sequence (Q96D96 1-273 H140A/D185H/H193A) with A140H, H185A", "how_it_was_run": "as §1"}, "human Hv1 E119H-H140A": {"molecular_target": "T5, human Hv1 E119H-H140A (Homo sapiens, UniProt Q96D96, E119H/H140A)", "T5 sequence (Q96D96 1-273 E119H/H140A)": "T1 sequence (Q96D96 1-273 H140A/D185H/H193A) with E119H, H185D, A193H", "how_it_was_run": "as §1"}, "human Hv1 E119A-H193A": {"molecular_target": "T6, human Hv1 E119A-H193A (Homo sapiens, UniProt Q96D96, E119A/H193A)", "T6 sequence (Q96D96 1-273 E119A/H193A)": "T1 sequence (Q96D96 1-273 H140A/D185H/H193A) with E119A, A140H, H185D", "how_it_was_run": "as §1"}, "[3]": {"conditions": "VSTEP 100 mV, calculated as log (IC50)"}, "[4]": {"conditions": "VSTEP 120 mV, calculated as log (IC50)"}, "[5]": {"conditions": "read-out: IC50, fit of the mean data to a Hill function, Fig. 4C"}, "[6]": {"conditions": "read-out: IC50, fit of the mean data to a Hill function, Fig. 4A"}},
  "note": "Changes are numbered by the printed parent chain. Like-named read-outs stand apart in the source and are kept apart here.",
  "data": [
    {"smiles": "[Cl-].[Cl-].[Zn+2]", "note": "[Zn^2+, ZnCl2]", "values": [
      {"measurement": "Mean ΔpIC50 = (pIC50_1 - pIC50_2)", "setting": "[1]; H140A-D185H-H193A vs H140A-H193A", "value": 0.38},
      {"measurement": "Hill value", "setting": "[1]; VSTEP 100 mV", "value": 1.05},
      {"measurement": "pIC50", "setting": "[1]; [3]", "value": "−3.15"},
      {"measurement": "Mean ΔpIC50 = (pIC50_1 - pIC50_2)", "setting": "[2]; D130H vs WT", "value": 0.22},
      {"measurement": "nH, fit of the mean data to a Hill function", "setting": "[2]; Fig. 4C", "value": 0.7},
      {"measurement": "Hill value", "setting": "[2]; VSTEP 120 mV", "value": 0.95},
      {"measurement": "pIC50", "setting": "[2]; [4]", "value": 5.67},
      {"measurement": "IC50", "setting": "[2]; [5]", "value": 2.4, "unit": "µM"},
      {"measurement": "Mean ΔpIC50 = (pIC50_1 - pIC50_2)", "setting": "human Hv1 D130H-H140A; D130H-H140A vs H140A", "value": 0.01},
      {"measurement": "nH, fit of the mean data to a Hill function", "setting": "human Hv1 D130H-H140A; Fig. 4C", "value": 0.5},
      {"measurement": "Hill value", "setting": "human Hv1 D130H-H140A; VSTEP 80 mV", "value": 0.58},
      {"measurement": "pIC50", "setting": "human Hv1 D130H-H140A; VSTEP 80 mV, calculated as log (IC50)", "value": "−4.42"},
      {"measurement": "IC50", "setting": "human Hv1 D130H-H140A; [5]", "value": 39.7, "unit": "µM"},
      {"measurement": "IC50", "setting": "human Hv1 D130H-H140A; read-out: Mean IC50 @ VSTEP, VSTEP 80 mV, pH 6.5, mean of fits in separate cells", "value": 41.5, "unit": "µM"},
      {"measurement": "nH, fit of the mean data to a Hill function", "setting": "human Hv1 D185A-H193A; Fig. 4D", "value": 0.7},
      {"measurement": "Hill value", "setting": "human Hv1 D185A-H193A; VSTEP 140 mV", "value": 0.62},
      {"measurement": "pIC50", "setting": "human Hv1 D185A-H193A; VSTEP 140 mV, calculated as log (IC50)", "value": "−3.88"},
      {"measurement": "IC50", "setting": "human Hv1 D185A-H193A; read-out: IC50, fit of the mean data to a Hill function, Fig. 4D", "value": 99.2, "unit": "µM"},
      {"measurement": "Mean ΔpIC50 = (pIC50_1 - pIC50_2)", "setting": "human Hv1 E119H-H140A; E119H-H140A vs H140A", "value": 1.81},
      {"measurement": "nH, fit of the mean data to a Hill function", "setting": "human Hv1 E119H-H140A; Fig. 4A", "value": 1.2},
      {"measurement": "Hill value", "setting": "human Hv1 E119H-H140A; VSTEP 120 mV", "value": 2.09},
      {"measurement": "pIC50", "setting": "human Hv1 E119H-H140A; [4]", "value": 6.23},
      {"measurement": "IC50", "setting": "human Hv1 E119H-H140A; [6]", "value": 0.67, "unit": "µM"},
      {"measurement": "Mean ΔpIC50 = (pIC50_1 - pIC50_2)", "setting": "human Hv1 E119A-H193A; E119A-H193A vs E119A", "value": "−1.60"},
      {"measurement": "Mean ΔpIC50 = (pIC50_1 - pIC50_2)", "setting": "human Hv1 E119A-H193A; E119A-H193A vs H193A", "value": "−0.5"},
      {"measurement": "nH, fit of the mean data to a Hill function", "setting": "human Hv1 E119A-H193A; Fig. 4A", "value": 0.8},
      {"measurement": "Hill value", "setting": "human Hv1 E119A-H193A; VSTEP 100 mV", "value": 0.78},
      {"measurement": "pIC50", "setting": "human Hv1 E119A-H193A; [3]", "value": "−3.56"},
      {"measurement": "IC50", "setting": "human Hv1 E119A-H193A; [6]", "value": 274, "unit": "µM"}
    ]}
  ]
}
